Among the data in ChEMBL document CHEMBL5108076, “Target-Focused Library Design by Pocket-Applied Computer Vision and Fragment Deep Generative Linking” (J Med Chem, 2022) are inhibition and IC50 values, retold here.

The target in test [1] is CDK8/Cyclin C (Homo sapiens) (UniProt P49336+P24863). The experiment in a line: Inhibition of Alexa fluor 647 labeled kinase tracer binding to human CDK8/cyclin C at 10 uM incubated for 1 hr by FRET based LanthaScreen Eu-Kinase binding assay relative to control. Type of test: protein-complex assay. An outline of the steps:
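Tagged CDK8/CyclinC (5 nM final) with biotin anti-His antibody and Eu-streptavidin; competitor at 10 μM; Alexa Fluor 647 tracer 236 (Kd 8 nM) at 10 nM final. Buffer: HEPES 50 mM pH 7.5, MgCl2 10 mM, EGTA 1 mM, Brij-35 0.01%. Incubated 1 h at room temperature. TR-FRET read with excitation at 337 nm and emission at 665/620 nm. Mean ± SEM of two independent experiments.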

The target of a further test is CDK8/Cyclin C (Homo sapiens, UniProt P49336). The experiment in a line: Inhibition of Alexa fluor 647 labeled kinase tracer binding to human CDK8/cyclin C incubated for 1 hr by FRET based LanthaScreen Eu-Kinase binding assay. Type of test: protein-complex assay.
Sequence of CDK8/Cyclin C (P49336 whole entry): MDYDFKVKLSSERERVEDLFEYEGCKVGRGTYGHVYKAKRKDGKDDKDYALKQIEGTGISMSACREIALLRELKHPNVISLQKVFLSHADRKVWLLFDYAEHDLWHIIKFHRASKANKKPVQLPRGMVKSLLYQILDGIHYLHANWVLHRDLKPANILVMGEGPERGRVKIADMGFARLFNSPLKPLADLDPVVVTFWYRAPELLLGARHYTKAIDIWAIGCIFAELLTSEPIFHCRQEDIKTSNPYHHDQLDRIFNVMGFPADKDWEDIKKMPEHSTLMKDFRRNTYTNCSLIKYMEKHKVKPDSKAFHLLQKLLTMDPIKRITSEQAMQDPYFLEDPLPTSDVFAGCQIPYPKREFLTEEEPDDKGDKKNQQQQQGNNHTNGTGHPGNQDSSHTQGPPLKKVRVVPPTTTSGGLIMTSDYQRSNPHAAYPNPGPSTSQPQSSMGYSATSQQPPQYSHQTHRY
Sequence of CDK8/Cyclin C (P24863 whole entry, further chain): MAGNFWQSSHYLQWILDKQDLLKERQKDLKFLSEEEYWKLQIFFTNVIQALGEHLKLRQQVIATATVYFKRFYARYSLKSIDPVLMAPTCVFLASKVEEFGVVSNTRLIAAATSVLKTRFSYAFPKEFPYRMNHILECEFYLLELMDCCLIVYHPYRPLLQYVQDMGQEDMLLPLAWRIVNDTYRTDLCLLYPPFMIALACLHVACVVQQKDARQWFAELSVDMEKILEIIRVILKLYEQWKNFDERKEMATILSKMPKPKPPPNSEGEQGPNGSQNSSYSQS

A value given as a limit tells only on which side of the number the result lay.

Take `CCOc1ccc(C(=O)Oc2cccnc2)cc1`: in test [1], the inhibition was more than 50%. In addition, the IC50 on CDK8/Cyclin C was found to be 0.377 µM. The molecule `CCOc1ccc(C(=O)Oc2cncc(-c3cnn(-c4ccccc4)c3)c2)cc1` returned an IC50 on CDK8/Cyclin C of more than 25 µM.

For `CCOc1ccc(C(=O)Oc2cncc(C3CCN(c4ccccc4)CC3)c2)cc1`, the concentration for half-maximal inhibition (IC50) on CDK8/Cyclin C is more than 25 µM. In test [1], `COc1ccc(C(O)Cc2cccnc2)cc1` (stereo not drawn) registered an inhibition of more than 50%. The same measure, in the same setting: as for `O=C(Nc1ccncc1)c1ccncc1`, the figure is more than 50%. In turn, `CCOc1ccc(C(=O)Oc2cnccc2NC(=O)Nc2ccccc2)cc1` had an IC50 on CDK8/Cyclin C of 0.355 µM. Consider `COc1ccc(OC(=O)c2cccnc2)cc1`, for which the inhibition in test [1] was more than 50%. Turning to `CCOc1ccc(C(=O)Oc2cnccc2C2CCN(c3ccccc3)CC2)cc1`, the IC50 at CDK8/Cyclin C was 0.144 µM. In the case of `Cc1ccc(SC(C)C(=O)NCc2cccnc2)cc1` (stereo not drawn), in test [1], the inhibition was more than 50%.

In turn, `CCOc1ccc(C(=O)Oc2cnccc2-c2cnn(-c3ccccc3)c2)cc1` came in with an IC50 at CDK8/Cyclin C of 0.0064 µM. In turn, `CCOc1ccc(C(=O)Oc2cncc(NC(=O)Nc3ccccc3)c2)cc1` showed an IC50 on CDK8/Cyclin C of more than 25 µM. In test [1], `c1ccc(COc2ccc(OCc3ccccn3)cc2)nc1` displayed an inhibition of more than 50%.
